The results in this text go back to ChEMBL document CHEMBL1139132, “N-caffeoylphenalkylamide derivatives as bacterial efflux pump inhibitors” (2007).

As usually defined, the MIC is the lowest concentration that inhibits growth of the organism.

Holding throughout (type): functional
Assay [1] has as its system Staphylococcus aureus. Put plainly: Inhibition of NorA pump in fluoroquinolone-resistant Staphylococcus aureus SA1199B assessed as drug level causing 4-fold reduction of Norfloxacin MIC. The essentials: (§1)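 SA-1199B, which overexpresses NorA, tested by dilution MIC. Norfloxacin MIC measured with and without added test agent. Potentiation expressed as the fold reduction of the norfloxacin MIC relative to norfloxacin alone, at the stated agent concentration.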

Assay [2] has as its system Staphylococcus aureus. Put plainly: Inhibition of NorA pump in fluoroquinolone-resistant Staphylococcus aureus SA1199B assessed as drug level causing reduction of Norfloxacin MIC. The essentials:
as §1

Assay [3] relates to Staphylococcus aureus. The assay is described as follows: Inhibition of NorA pump in fluoroquinolone-resistant Staphylococcus aureus SA1199B assessed as drug level causing 8-fold reduction of Norfloxacin MIC. The essentials:
as §1

Assay [4] has as its system Staphylococcus aureus. The assay is described as follows: Antimicrobial activity against fluoroquinolone-resistant Staphylococcus aureus SA1199B. The essentials:
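S. aureus SA-1199B, which overexpresses the NorA MDR efflux pump. MIC determined by the standard dilution method for aerobically growing bacteria.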

The test system of assay [5] is Staphylococcus aureus. The assay is described as follows: Inhibition of NorA pump in fluoroquinolone-resistant Staphylococcus aureus SA1199B assessed as drug level causing 16-fold reduction of Norfloxacin MIC. The essentials: as §1
Assay [6] concerns Staphylococcus aureus. Put plainly: Inhibition of NorA pump in fluoroquinolone-resistant Staphylococcus aureus SA1199B assessed as drug level causing 2-fold reduction of Norfloxacin MIC. The essentials:
as §1

Converted amounts (≈) assume the structure as drawn.

`COc1ccc(/C=C/C(=O)NCCc2ccccc2)cc1OC`: in assay [1], the Activity came to 322 µM.
In the case of `COc1ccc(CCC(=O)NCCc2ccc(O)c(O)c2)cc1OC`, the Activity in assay [2] is 290 µM.
On to `COc1ccc(/C=C/C(=O)NCCc2c[nH]c3ccccc23)cc1OC`, for which the Activity in assay [3] came to 57 µM; in assay [5], 286 µM; in assay [1], 29 µM. In assay [4], this compound gave a minimum inhibitory concentration (MIC) of more than 366 µM.
On to `COc1ccc(/C=C/C(=O)NCCc2ccc(O)c(O)c2)cc1OC`, for which the Activity worked out at 292 µM in assay [3] and 146 µM in assay [1].
Consider `COc1ccc(/C=C/C(=O)NCCc2ccc(OC)c(OC)c2)cc1OC`, for which the Activity in assay [3] worked out at 162 µM; in assay [6], 54 µM.
On to `COc1cc(/C=C/C(=O)NCCc2ccc(O)c(O)c2)cc(OC)c1OC`, for which the Activity in assay [1] is 268 µM.
In the case of `COc1ccc(/C=C/C(=O)NCCc2cc(O)c(O)c(O)c2)cc1OC`, the Activity in assay [2] amounted to 56 µM. Besides, in assay [4], inhibition of growth (MIC) required 356 µM (≈ 128 µg/mL).
Take `O=C(/C=C/c1ccccc1)NCCc1ccc(O)c(O)c1`: the MIC in assay [4] was more than 452 µM. Moreover, the Activity in assay [5] worked out at 353 µM; in assay [1], 70 µM.
With `O=C(/C=C/c1ccc(O)c(O)c1)NCCc1ccc(O)c(O)c1`, the values for the Activity in assay [3] and in assay [1] were 317 µM and 63 µM, respectively. For the same compound, the MIC in assay [4] was not below 406 µM.
For `CCn1cc(C(=O)O)c(=O)c2cc(F)c(N3CCNCC3)cc21` [NORFLOXACIN], 100 µM (≈ 31.9 µg/mL) was the least that counted as inhibitory in assay [4] (MIC).
With `COC(=O)[C@H]1[C@H]2C[C@@H]3c4[nH]c5cc(OC)ccc5c4CCN3C[C@H]2C[C@@H](OC(=O)c2cc(OC)c(OC)c(OC)c2)[C@@H]1OC` [RESERPINE], the MIC in assay [3] (Staphylococcus aureus, SA1199B) came to 33 µM (≈ 20.1 µg/mL).
